Source: ChEMBL document CHEMBL1255289, “In vitro antifungal activities of isavuconazole (BAL4815), voriconazole, and fluconazole against 1,007 isolates of zygomycete, Candida, Aspergillus, Fusarium, and Scedosporium species” (2008)
Values after ≈ are worked out from the molar mass of the structure shown.

Key:
Assay type in all cases: functional
Aspergillus terreus = assay: Antifungal activity against Aspergillus terreus isolates after 48 hrs by CLSI M38-A procedure based assay; details: Aspergillus terreus, 48 h
Outline: (§1)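 Aspergillus isolates tested by CLSI M38-A broth microdilution at final 0.015–16 µg/ml and 35°C. Plates were read macroscopically at 48 h. The MIC was the lowest concentration producing complete inhibition of growth (MIC-0).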

Aspergillus fumigatus = assay: Antifungal activity against Aspergillus fumigatus isolates after 48 hrs by CLSI M38-A procedure based assay; details: Aspergillus fumigatus, 48 h; outline: as §1
Aspergillus flavus = assay: Antifungal activity against Aspergillus flavus isolates after 48 hrs by CLSI M38-A procedure based assay; details: Aspergillus flavus, 48 h; outline: as §1
Aspergillus niger = assay: Antifungal activity against Aspergillus niger isolates after 48 hrs by CLSI M38-A procedure based assay; details: Aspergillus niger, 48 h; outline: as §1
Aspergillus sp. = assay: Antifungal activity against Aspergillus sp. isolates after 48 hrs by CLSI M38-A procedure based assay; outline: as §1
Candida parapsilosis = assay: Antifungal activity against Candida parapsilosis isolates after 48 hrs by CLSI M27-A2 procedure based assay; details: Lodderomyces parapsilosis, 48 h
Outline: (§2)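 Candida isolates tested by CLSI M27-A2 broth microdilution at final 0.015–16 µg/ml, or 0.125–128 µg/ml for the comparator azole. Incubation was at 35°C with a visual read at 48 h. MIC-2 was the lowest concentration giving a prominent turbidity drop, about 50% growth inhibition.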

Candida albicans = assay: Antifungal activity against Candida albicans isolates after 48 hrs by CLSI M27-A2 procedure based assay; details: Candida albicans, 48 h; outline: as §2
Mucor [1] = assay: Antifungal activity against Mucor isolates assessed as lowest compound concentration that produced complete inhibition of microbial growth after 24 hrs by CLSI M38-A procedure based assay; details: Mucor, 24 h
Outline: (§3)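 Zygomycete isolates subcultured on potato dextrose or Sabouraud agar, then tested by CLSI M38-A broth microdilution. Drugs were serially diluted in plates at final 0.015–16 µg/ml and incubated at 35°C. Plates were read by eye at 24 h. MIC-0 was the lowest concentration giving complete growth inhibition.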

Mucor [2] = assay: Antifungal activity against Mucor isolates assessed as lowest compound concentration that produced slight growth or approximately 25% of that of growth control after 24 hrs by CLSI M38-A procedure based assay
Outline: (§4)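 Clinical isolates were kept at –70°C as spore suspensions in sterile water and subcultured on potato dextrose or Sabouraud agar before testing. Broth microdilution used DMSO stocks in trays stored at –70°C, with final drug 0.015–16 µg/ml.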

Rhizopus [3] = assay: Antifungal activity against Rhizopus isolates assessed as lowest compound concentration that produced complete inhibition of microbial growth after 24 hrs by CLSI M38-A procedure based assay; details: Rhizopus, 24 h; outline: as §3
Rhizopus [4] = assay: Antifungal activity against Rhizopus isolates assessed as lowest compound concentration that produced slight growth or approximately 25% of that of growth control after 24 hrs by CLSI M38-A procedure based assay
Outline: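 Rhizopus isolates tested by CLSI M38-A broth microdilution at final 0.015–16 µg/ml, 35°C, read by eye at 24 h.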

Absidia [5] = assay: Antifungal activity against Absidia isolates assessed as lowest compound concentration that produced complete inhibition of microbial growth after 24 hrs by CLSI M38-A procedure based assay; outline: as §3
Absidia [6] = assay: Antifungal activity against Absidia isolates assessed as lowest compound concentration that produced slight growth or approximately 25% of that of growth control after 24 hrs by CLSI M38-A procedure based assay; outline: as §4
Cunninghamella [7] = assay: Antifungal activity against Cunninghamella isolates assessed as lowest compound concentration that produced complete inhibition of microbial growth after 24 hrs by CLSI M38-A procedure based assay; outline: as §3
Cunninghamella [8] = assay: Antifungal activity against Cunninghamella isolates assessed as lowest compound concentration that produced slight growth or approximately 25% of that of growth control after 24 hrs by CLSI M38-A procedure based assay; outline: as §4
Syncephalastrum [9] = assay: Antifungal activity against Syncephalastrum isolates assessed as lowest compound concentration that produced complete inhibition of microbial growth after 24 hrs by CLSI M38-A procedure based assay; outline: as §3
Syncephalastrum [10] = assay: Antifungal activity against Syncephalastrum isolates assessed as lowest compound concentration that produced slight growth or approximately 25% of that of growth control after 24 hrs by CLSI M38-A procedure based assay; outline: as §4
Scedosporium apiospermum [11] = assay: Antifungal activity against Scedosporium apiospermum isolates assessed as lowest compound concentration that produced complete inhibition of microbial growth after 24 hrs by CLSI M38-A procedure based assay; details: Scedosporium apiospermum, 24 h
Scedosporium apiospermum [12] = assay: Antifungal activity against Scedosporium apiospermum isolates assessed as lowest compound concentration that produced slight growth or approximately 25% of that of growth control after 24 hrs by CLSI M38-A procedure based assay
Lomentospora prolificans [13] = assay: Antifungal activity against Scedosporium prolificans isolates assessed as lowest compound concentration that produced complete inhibition of microbial growth after 24 hrs by CLSI M38-A procedure based assay; details: Lomentospora prolificans, 24 h
Lomentospora prolificans [14] = assay: Antifungal activity against Scedosporium prolificans isolates assessed as lowest compound concentration that produced slight growth or approximately 25% of that of growth control after 24 hrs by CLSI M38-A procedure based assay
Nakaseomyces glabratus = assay: Antifungal activity against Candida glabrata isolates after 48 hrs by CLSI M27-A2 procedure based assay; details: Nakaseomyces glabratus, 48 h; outline: as §2
Candida tropicalis = assay: Antifungal activity against Candida tropicalis isolates after 48 hrs by CLSI M27-A2 procedure based assay; details: Candida tropicalis, 48 h; outline: as §2
Candida = assay: Antifungal activity against Candida sp. isolates after 48 hrs by CLSI M27-A2 procedure based assay
Outline: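 Candida isolates were stored at –70°C as yeast suspensions and subcultured on potato dextrose or Sabouraud agar before use. Broth microdilution used DMSO drug stocks, with final well concentrations of 0.015–16 or 0.125–128 µg/ml depending on the azole. Plates were incubated at 35°C and read macroscopically at 48 h. MIC-2 was the lowest concentration giving a prominent turbidity decrease (~50% growth inhibition).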

Pichia kudriavzevii = assay: Antifungal activity against Candida krusei isolates after 48 hrs by CLSI M27-A2 procedure based assay; outline: as §2
Fusarium [15] = assay: Antifungal activity against Fusarium sp. isolates assessed as lowest compound concentration that produced complete inhibition of microbial growth after 24 hrs by CLSI M38-A procedure based assay; details: Fusarium, 24 h
Fusarium [16] = assay: Antifungal activity against Fusarium sp. isolates assessed as lowest compound concentration that produced slight growth or approximately 25% of that of growth control after 24 hrs by CLSI M38-A procedure based assay

What does the source list for `C[C@@H](c1ncncc1F)[C@](O)(Cn1cncn1)c1ccc(F)cc1F` [VORICONAZOLE]?
MIC50 (Aspergillus terreus): 1 µg/mL (≈ 2.86 µM); MIC90 (Aspergillus terreus): 1 µg/mL (≈ 2.86 µM); MIC50 (Aspergillus fumigatus): 0.5 µg/mL (≈ 1.43 µM); MIC90 (Aspergillus fumigatus): 1 µg/mL (≈ 2.86 µM); MIC50 (Aspergillus flavus): 1 µg/mL (≈ 2.86 µM); MIC90 (Aspergillus flavus): 1 µg/mL (≈ 2.86 µM); MIC50 (Aspergillus niger): 1 µg/mL (≈ 2.86 µM); MIC90 (Aspergillus niger): 1 µg/mL (≈ 2.86 µM); MIC (Aspergillus sp.): 0.125 µg/mL (≈ 0.358 µM); MIC (Candida parapsilosis): < 0.015 µg/mL; MIC50 (Candida parapsilosis): < 0.015 µg/mL; MIC90 (Candida parapsilosis): 0.06 µg/mL (≈ 0.172 µM); MIC50 (Candida albicans): 0.03 µg/mL (≈ 0.0859 µM); MIC90 (Candida albicans): 0.06 µg/mL (≈ 0.172 µM); MIC50 (Mucor [1]): > 16 µg/mL; MIC90 (Mucor [1]): > 16 µg/mL; MIC50 (Mucor [2]): 16 µg/mL (≈ 45.8 µM); MIC90 (Mucor [2]): > 16 µg/mL; MIC (Rhizopus [3]): 8 µg/mL (≈ 22.9 µM); MIC50 (Rhizopus [3]): 8 µg/mL (≈ 22.9 µM); MIC90 (Rhizopus [3]): 16 µg/mL (≈ 45.8 µM); MIC50 (Rhizopus [4]): 8 µg/mL (≈ 22.9 µM); MIC90 (Rhizopus [4]): > 16 µg/mL; MIC (Absidia [5]): 4 µg/mL (≈ 11.5 µM); MIC (Absidia [6]): 4 µg/mL (≈ 11.5 µM); MIC (Cunninghamella [7]): > 16 µg/mL; MIC (Cunninghamella [8]): 8 µg/mL (≈ 22.9 µM); MIC (Syncephalastrum [9]): 4 µg/mL (≈ 11.5 µM); MIC (Syncephalastrum [10]): 2 µg/mL (≈ 5.73 µM); MIC50 (Scedosporium apiospermum [11]): 0.5 µg/mL (≈ 1.43 µM); MIC90 (Scedosporium apiospermum [11]): 1 µg/mL (≈ 2.86 µM); MIC50 (Scedosporium apiospermum [12]): 0.25 µg/mL (≈ 0.716 µM); MIC90 (Scedosporium apiospermum [12]): 0.5 µg/mL (≈ 1.43 µM); MIC (Lomentospora prolificans [13]): 16 µg/mL (≈ 45.8 µM); MIC (Lomentospora prolificans [14]): 4 µg/mL (≈ 11.5 µM); MIC50 (Nakaseomyces glabratus): 0.125 µg/mL (≈ 0.358 µM); MIC90 (Nakaseomyces glabratus): 1 µg/mL (≈ 2.86 µM); MIC50 (Candida tropicalis): 0.03 µg/mL (≈ 0.0859 µM); MIC90 (Candida tropicalis): 0.06 µg/mL (≈ 0.172 µM); MIC (Candida): 0.006 µg/mL (≈ 0.0172 µM); MIC (Pichia kudriavzevii): 0.125 µg/mL (≈ 0.358 µM); MIC50 (Fusarium [15]): 4 µg/mL (≈ 11.5 µM); MIC90 (Fusarium [15]): 16 µg/mL (≈ 45.8 µM); MIC50 (Fusarium [16]): 4 µg/mL (≈ 11.5 µM); MIC90 (Fusarium [16]): 8 µg/mL (≈ 22.9 µM)

What does the source list for `OC(Cn1cncn1)(Cn1cncn1)c1ccc(F)cc1F` [FLUCONAZOLE]?
MIC50 (Candida parapsilosis): 0.5 µg/mL (≈ 1.63 µM); MIC90 (Candida parapsilosis): 1 µg/mL (≈ 3.27 µM); MIC50 (Candida albicans): 0.25 µg/mL (≈ 0.816 µM); MIC90 (Candida albicans): 16 µg/mL (≈ 52.2 µM); MIC50 (Nakaseomyces glabratus): 16 µg/mL (≈ 52.2 µM); MIC90 (Nakaseomyces glabratus): 32 µg/mL (≈ 104 µM); MIC (Candida tropicalis): 0.25 µg/mL (≈ 0.816 µM); MIC50 (Candida tropicalis): 0.25 µg/mL (≈ 0.816 µM); MIC90 (Candida tropicalis): 2 µg/mL (≈ 6.53 µM); MIC (Candida): 0.25 µg/mL (≈ 0.816 µM); MIC (Pichia kudriavzevii): 16 µg/mL (≈ 52.2 µM)
